We go through 3 molecules from ChEMBL document CHEMBL4393722, “Development of the "hidden" multifunctional agents for Alzheimer's disease” (Eur J Med Chem, 2019).

Molecules are shown by their SMILES. Activity calls are given as the source filed them. The rule behind the calls is not given here.

The species named for test [1] is Danio rerio. The test can be described thus: Cognition enhancement in aluminium chloride-induced Alzheimer's disease zebra fish model assessed as Dyskinesia recovery rate at 250 uM treated from 3 dpf to 5 dpf relative to control. The format is functional. In a few lines: (§1)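 Zebrafish larvae were exposed to 150 µM AlCl₃ from 3 to 5 dpf, with the test drug co-administered over the same 3–5 dpf window. There were 30 fish per group. Dyskinesia recovery rate (DRR) and response efficiency (RE) were both calculated from the average swimming speed of drug-treated fish, with p values reported.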

The subject of test [2] is Mus musculus. Description: Cognition enhancement in aluminium trichloride-induced amnesia mouse model assessed as error times at 2 mg/kg administered via gastric gavage for 30 days by SMG-2 programmable water maze test. The format is functional, organism-based.
In test [3] the test system is Mus musculus. Description: Cognition enhancement in aluminium trichloride-induced amnesia mouse model assessed as total swimming time at 2 mg/kg administered via gastric gavage for 30 days by SMG-2 programmable water maze test. The format is functional, organism-based.
Test [4] is filed under the species Danio rerio. Description: Cognition enhancement in aluminium chloride-induced Alzheimer's disease zebra fish model assessed as Response efficiency at 10 uM treated from 3 dpf to 5 dpf relative to control. The format is functional. In a few lines:
as §1

The species entered for test [5] is Danio rerio. Description: Cognition enhancement in aluminium chloride-induced Alzheimer's disease zebra fish model assessed as Dyskinesia recovery rate at 50 uM treated from 3 dpf to 5 dpf relative to control. The format is functional. In a few lines: as §1
Test [6] is filed under the species Danio rerio. The test can be described thus: Cognition enhancement in aluminium chloride-induced Alzheimer's disease zebra fish model assessed as Response efficiency at 250 uM treated from 3 dpf to 5 dpf relative to control. In kind it is functional. In a few lines:
as §1

The species named for test [7] is Danio rerio. The test can be described thus: Cognition enhancement in aluminium chloride-induced Alzheimer's disease zebra fish model assessed as Response efficiency at 50 uM treated from 3 dpf to 5 dpf relative to control. The format is functional. In a few lines:
as §1

Test [8] is filed under the species Danio rerio. The test can be described thus: Cognition enhancement in aluminium chloride-induced Alzheimer's disease zebra fish model assessed as Dyskinesia recovery rate at 10 uM treated from 3 dpf to 5 dpf relative to control. The format is functional. In a few lines:
as §1

Test [9] deals with Amyloid-beta precursor protein (Homo sapiens) (UniProt P05067). Description: Inhibition of HFIP-pretreated amyloid beta (1 to 42) (unknown origin) self-aggregation at 20 uM after 48 hrs by thioflavin-T fluorescence assay.
Test [10] in a line: Metal chelating activity assessed as compound-Cu2+ complex formation by measuring decrease in absorption with spectral shift to red end at 25 uM incubated for 5 mins in presence of 25 uM CuCl2 by UV-visible spectrophotometry.
A short description of test [11]: Metal chelating activity assessed as compound-Fe2+ complex formation at 25 uM incubated for 5 mins in presence of 25 uM FeSO4 by UV-visible spectrophotometry.
In test [12] the target is Amyloid-beta precursor protein (Homo sapiens) (UniProt P05067). Description: Inhibition of HFIP-pretreated amyloid beta (1 to 42) (unknown origin) self-aggregation at 20 uM after 72 hrs by uranyl acetate staining based transmission electron microscopy. In a few lines: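 Aβ1-42 was incubated alone or with compound for 72 h at 37 °C. Fibril formation was then examined by transmission electron microscopy, with curcumin as positive control.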

The nature of test [13]: Metal chelating activity assessed as compound-Zn2+ complex formation at 25 uM incubated for 5 mins in presence of 25 uM ZnCl2 by UV-visible spectrophotometry.
The species entered for test [14] is Mus musculus. The test can be described thus: Cognition enhancement in scopolamine-induced amnesia mouse model by Morris water maze test. The format is functional, organism-based.

Usually inhibition stands for the relative decrease from the control value, in per cent.

Sequence of Amyloid-beta precursor protein (Homo sapiens) (P05067 whole entry): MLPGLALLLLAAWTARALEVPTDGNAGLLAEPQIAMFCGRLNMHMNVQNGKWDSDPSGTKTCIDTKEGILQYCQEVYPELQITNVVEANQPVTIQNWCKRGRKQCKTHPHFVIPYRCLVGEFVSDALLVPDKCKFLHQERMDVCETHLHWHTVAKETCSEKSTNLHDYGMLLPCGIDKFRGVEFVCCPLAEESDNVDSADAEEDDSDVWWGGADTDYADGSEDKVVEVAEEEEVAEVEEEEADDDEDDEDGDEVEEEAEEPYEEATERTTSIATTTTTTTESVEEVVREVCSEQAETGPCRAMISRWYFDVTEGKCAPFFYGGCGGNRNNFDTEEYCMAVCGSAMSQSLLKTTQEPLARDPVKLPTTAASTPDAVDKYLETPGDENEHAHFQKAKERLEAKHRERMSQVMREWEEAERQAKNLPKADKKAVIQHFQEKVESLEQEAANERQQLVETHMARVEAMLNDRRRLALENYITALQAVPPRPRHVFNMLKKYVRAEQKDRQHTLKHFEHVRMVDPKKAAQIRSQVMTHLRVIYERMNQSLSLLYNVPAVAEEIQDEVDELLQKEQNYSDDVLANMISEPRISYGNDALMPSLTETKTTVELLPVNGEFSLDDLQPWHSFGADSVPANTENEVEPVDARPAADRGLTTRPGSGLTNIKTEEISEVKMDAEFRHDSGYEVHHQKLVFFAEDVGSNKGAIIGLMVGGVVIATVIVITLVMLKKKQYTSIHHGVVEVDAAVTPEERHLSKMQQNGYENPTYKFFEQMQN

Consider `CCN(C)C(=O)Oc1cccc([C@H](C)N(C)C)c1` [RIVASTIGMINE], for which the Activity stood at 58.6% in the test listed under Danio rerio [1]; 126.3% in the test listed under Danio rerio [4]; 64% in the test listed under Danio rerio [5]; 175.1% in the test filed under Danio rerio [6]; 86.6% in the test listed under Danio rerio [7]; 53.4% in the test listed under Danio rerio [8]. Besides, the outcome with Mus musculus [2] and with Mus musculus [3] was inactive.

In the case of `CC(c1cc(O)c2ncccc2c1)N(C)C` (configuration not stated), the inhibition in test [9] was found to be 44%. Moreover, the outcome in [10], in test [11] and in test [13] was Active. Moreover, in test [12], the inhibition entry is “Active”.

Regarding `Oc1c(I)cc(Cl)c2cccnc12`, the outcome in test [10], in test [11] and in test [13] was Active. In the test listed under Mus musculus [14], the outcome was inactive.
